Reference: ChEMBL document CHEMBL3997766, “Synthesis and pre-clinical studies of new amino-acid ester thiazolide prodrugs” (Eur J Med Chem, 2017)

Legend:
Rattus norvegicus [1] = assay: Toxicity in Sprague-Dawley rat assessed as eosinophilic cytoplasmic bodies in epithelial cells of duodenum at 75 mg/kg administered as oral gavage qd for 28 consecutive days followed by 2 weeks recovery period by microscopic method; format: organism-based; settings: in vivo, 336 h
Summary of the method: (§1)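 Sub-acute study in Sprague-Dawley rats dosed orally with a suspension at 10, 30 and 75 mg/kg once daily for 28 consecutive days. Four groups of up to 30 rats each (15M/15F).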

Canis familiaris [2] = assay: Toxicity in Beagle dog administered orally as gelatin capsule once daily for 28 days; design: species or system Canis lupus familiaris; settings: in vivo, po, 672 h
Summary of the method: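 Sub-acute study in Beagle dogs: 5, 15 or 25 mg/kg/day given orally in a single gelatin capsule once a day for 28 consecutive days to assess systemic exposure and toxicity, with NOAEL determination.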

Rattus norvegicus [3] = assay: Toxicity in Sprague-Dawley rat assessed as body weight gain at 75 mg/kg administered as oral gavage qd for 28 consecutive days measured during last 3 weeks of dosing; format: organism-based; settings: in vivo, 504 h; summary of the method: as §1
Rattus norvegicus [4] = assay: Oral bioavailability in Sprague-Dawley rat assessed as Tizoxanide-glucuronide level at 28 mg/kg; format: ADME, organism-based; settings: in vivo
Summary of the method: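 Rats in groups of three got a single oral dose (30 mg/kg) or a single intravenous injection (6 mg/kg). Serial blood samples were taken at 5, 10, 15 and 30 min and at 1, 2, 4, 8, 23 and 24 h post-dose for plasma drug and glucuronide levels. Bioavailability came from oral versus intravenous AUC after dose correction to 30 mg/kg.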

Rattus norvegicus [5] = assay: Toxicity in Sprague-Dawley rat assessed as decrease in serum sodium level at 10 to 75 mg/kg administered as oral gavage qd for 28 consecutive days followed by 2 weeks recovery period measured on day 43; format: organism-based; settings: in vivo, 336 h; summary of the method: as §1
Canis familiaris [6] = assay: Toxicity in Beagle dog assessed as organ weight up to 25 mg/kg, po administered as gelatin capsule once daily for 28 days; format: organism-based, Canis lupus familiaris; settings: in vivo, 672 h
Summary of the method: (§2)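 Sub-acute study in Beagle dogs dosed orally by gelatin capsule at 5, 15 and 25 mg/kg once a day for 28 consecutive days.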

Canis familiaris [7] = assay: Toxicity in Beagle dog assessed as thickened duodenum up to 25 mg/kg, po administered as gelatin capsule once daily for 28 days measured on day 29; format: organism-based, Canis lupus familiaris; settings: in vivo, 672 h; summary of the method: as §2
Rattus norvegicus [8] = assay: Toxicity in Sprague-Dawley rat assessed as mixed cell inflammation in stomach at 75 mg/kg administered as oral gavage qd for 28 consecutive days followed by 2 weeks recovery period by microscopic method; format: organism-based; settings: in vivo, 336 h; summary of the method: as §1
Rattus norvegicus [9] = assay: Toxicity in Sprague-Dawley rat assessed as effect on tidal volume at 100 to 1000 mg/kg administered as single dose via oral gavage; format: organism-based; settings: in vivo
Summary of the method: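 Respiratory safety study: conscious rats, 3 groups of 6 (3M/3F), given single oral-gavage doses of 100, 300 or 1000 mg/kg, with an untreated control group. Respiratory rate (breaths per minute), tidal volume and minute volume were recorded, and mortality was noted.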

Canis familiaris [10] = assay: Toxicity in Beagle dog assessed as gross necropsy up to 25 mg/kg, po administered as gelatin capsule once daily for 28 days followed by two weeks of recovery period; format: organism-based, Canis lupus familiaris; settings: in vivo, 672 h; summary of the method: as §2

For `CC(C)(C)[C@H](N)C(=O)Oc1ccccc1C(=O)Nc1ncc([N+](=O)[O-])s1.Cl`, the Activity (Rattus norvegicus [1]) was “Non-Toxic”, the NOAEL (Canis familiaris [2]) was 25 mg/kg/day and the Activity (Rattus norvegicus [3]) was “Non-Toxic”. For the same compound, the F (Rattus norvegicus [4]) was 13%, the Activity (Rattus norvegicus [5]) was “Toxic” and the Activity (Canis familiaris [6]) was “Non-Toxic”. For the same compound, the Activity (Canis familiaris [7]) was “Non-Toxic”, the Activity (Rattus norvegicus [8]) was “Non-Toxic” and the Activity (Rattus norvegicus [9]) was “Toxic”. The Activity (Canis familiaris [10]) was “Non-Toxic”.
